Bioassay records: PubChem, The Scripps Research Institute Molecular Screening Center
M4 PAM: CHRM4 positive allosteric modulation | activation, % at 3 µM | CHO-K1 hM4/Gqi5, Fluo-8 calcium fluorescence, ACh EC20; 0% = ACh EC20, 100% = maximal ACh | P08173 | 360,000 compounds, 0.4% hits;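 active = activation above its plate's cutoff, the mean activation of sample wells plus 3 SD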
Target sequence (P08173 whole entry, looked up): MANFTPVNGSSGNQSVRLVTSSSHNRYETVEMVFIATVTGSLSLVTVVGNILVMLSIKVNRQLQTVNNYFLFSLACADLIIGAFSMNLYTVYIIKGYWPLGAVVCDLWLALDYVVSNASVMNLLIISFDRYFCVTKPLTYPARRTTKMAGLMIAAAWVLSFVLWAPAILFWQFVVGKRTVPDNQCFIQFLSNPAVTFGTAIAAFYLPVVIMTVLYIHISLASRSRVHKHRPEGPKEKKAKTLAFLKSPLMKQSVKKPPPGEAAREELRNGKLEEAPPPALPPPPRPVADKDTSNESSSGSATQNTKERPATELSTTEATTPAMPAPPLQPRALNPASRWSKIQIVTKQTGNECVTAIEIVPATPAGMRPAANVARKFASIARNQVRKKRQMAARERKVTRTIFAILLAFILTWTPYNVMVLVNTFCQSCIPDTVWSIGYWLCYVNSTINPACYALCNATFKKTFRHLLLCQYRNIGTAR
M5 antag: antagonists of human muscarinic M5 receptor (CHRM5); CHO-hM5 cells, Fluo-8 calcium fluorescence, ACh EC80; inhibition, % at 3 µM; AID 624040; 360,000 compounds, 0.59% hits;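 active = inhibition above a per-plate cutoff, the mean of that plate's test compounds plus 3 SD, cut at about 27% in these data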;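 also: 0% = acetylcholine EC80 with DMSO and 100% = DMSO without agonist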
M4 antag: CHRM4 antagonism in calcium assay; CHO-hM4 cells, ACh EC80, Fluo-8 calcium fluorescence; inhibition, % at 3 µM; 360,000 compounds, 0.73% hits; AID 624125;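 active = inhibition above its plate's cutoff, the mean inhibition of sample wells plus 3 SD, cut at about 27% in these data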;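 also: 0% = acetylcholine EC80 with DMSO and 100% = DMSO without agonist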
M5 ag: CHRM5 agonism in calcium assay. P08912. CHO-K1 hM5 cells, Fluo-8 calcium fluorescence; 0% DMSO wells, 100% maximal acetylcholine response. activation, % at 3 µM. 360,000 compounds, 0.19% hits;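 active = activation above the run's mean over test compounds plus 3 SD, cut at about 23% in these data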;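 also: signal is peak over basal fluorescence ratio across the kinetic read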
CHRM5 PAM: potentiates acetylcholine response at human M5 receptor | P08912 | CHO-K1 hM5, Fluo-8 calcium, ACh EC20 PAM; 0% = ACh EC20, 100% = ACh EC100 | activation, % at 3 µM | 360,000 compounds, 0.3% hits;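 active = activation above the run cutoff, the mean activation of all test compounds plus 3 SD, cut at about 18% in these data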
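Measured by: Fluo-8 calcium fluorescence; material: human M5 receptor in CHO-K1 cells; schedule: Post-acetylcholine fluorescence recording 140 s; benchmarks: low control EC20 acetylcholine (0%), high control EC100 acetylcholine (100%); read-out: Max/basal fluorescence ratio as % of EC20–EC100 ACh window; compound: single dose, 3 µM nominal final test concentration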
CHRM4 agonist: CHRM4 agonism in calcium assay. P08173. CHO-K1 hM4/Gqi5, Fluo-8 calcium fluorescence; vehicle 0%, full acetylcholine response 100%. activation, % at 3 µM. 360,000 compounds, 0.14% hits. AID 624127;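 active = activation above the run mean over all test wells plus 3 SD, cut at about 32% in these data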;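 also: peak over basal fluorescence ratio per well then scaled between controls; 0% = DMSO wells and 100% = acetylcholine at EC100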
Active calls of the source: *. Only some compounds are listed: those with a hit (about 1.8% of all), similar ones and a draw of the others.

SMILES | M4 PAM | M5 antag | M4 antag | M5 ag | CHRM5 PAM | CHRM4 agonist
CCOC(=O)CCCCCC(=O)Nc1ccc2c(c1)C(=O)N([C@@H](C)CO)C[C@H](C)[C@H](CN(C)C(=O)c1ccccc1)OCCCC[C@H](C)O2 | 0 | 2 | -3 | -1 | 3 | 0
CCC1=NN(C(=O)Cc2ccc(OC)c(OC)c2)C(O)(C(F)(F)F)C1 (configuration not stated) | 7 | 0 | 5 | -1 | -1 | 4
COC(=O)CCCCCCCCCCN1CCCCC1 | -16 | -1 | 40* | -9 | -6 | 2
C#CC[N+]1(CC#Cc2ccccc2)CCCC1 | -5 | 0 | 2 | -7 | -13 | 1
COc1cc(OC)cc(C(=O)N2CCN(c3ccc(N4CCOCC4)nn3)CC2)c1 | 1 | -2 | -16 | -5 | 3 | 1
CC(C)[C@H](NC(=O)C1CCN(S(=O)(=O)c2ccccc2)CC1)C(=O)NCc1ccccc1 | 15* | -13 | -11 | -2 | 13 | 0
Cc1ccccc1C(=O)NC(NC(=S)Nc1ccc(S(N)(=O)=O)cc1)C(Cl)(Cl)Cl (configuration not stated) | 24* | 11 | 4 | 0 | 2 | 2
CS(=O)(=O)N(Cc1ccc(C(=O)NN=C2CCCCCC2)cc1)c1ccccc1 | 9 | 13 | -2 | 2 | 25* | 0
CCc1noc(C)c1C(=O)NC1CC(C)(C)Cc2c1cnn2-c1ccccc1 (configuration not stated) | 8 | -5 | -11 | -3 | 7 | 1
Cc1ccc(-c2ccc(=O)n(CC(=O)NCCN(CC(C)C)CC(C)C)n2)cc1 | -3 | 13 | -6 | 4 | 24* | 0
COc1ccc(OC)c(NC(=O)c2nc(S(=O)(=O)Cc3ccccc3)ncc2Cl)c1 | -2 | 25 | 44* | -6 | -2 | 2
CCOC(=O)/C=c1\s/c(=C\c2ccc(-c3ccccc3)cc2)c(=O)n1CC(=O)NCc1ccc2c(c1)OCO2 | 14 | -15 | -2 | 2 | 16 | 0
COc1ccc(CNC(=O)CSc2nn3c(=O)c(C(C)(C)C)nnc3s2)cc1OC | -3 | 1 | -3 | -9 | -5 | 4
Cc1ccc(NC(=O)C2=C(c3ccccc3)S(=O)(=O)CCS2(=O)=O)cc1 | 2 | 10 | 39* | -5 | -2 | 5
O=C(CN1CCN(Cc2ccc(Cl)cc2)CC1)N/N=C/C=C/c1ccccc1[N+](=O)[O-] | -4 | -1 | -6 | 0 | -3 | 6
CC(C)(C)c1ccc(OCCOc2ccc(C(C)(C)C)cc2NC=O)c(NC=O)c1 | -15 | 28* | 31* | 1 | -21 | 19
CCOc1ccc(NC(=O)NNC(=O)COc2ccc3ccccc3c2)cc1 | 1 | 22 | -5 | 2 | 34* | 1
Nc1ncnc2c1ncn2[C@@H]1O[C@H](C(=O)N2CCN(c3ccc(Cl)cn3)CC2)[C@@H](O)[C@H]1O | 3 | 6 | -2 | 1 | 6 | 0
CSCCC(NC(=O)c1ccco1)C(=O)N(C)CC(=O)Nc1c(Cl)cccc1Cl (configuration not stated) | 15 | -3 | 0 | 4 | 13 | 2
O=C1CCC(=O)N1N1C(=O)C2C3c4ccccc4C(c4ccccc43)C2C1=O (configuration not stated) | 9 | -4 | 3 | 1 | 22* | 1
CN(O)/C=N/C(=S)Nc1ccc(Cl)cc1Cl | -2 | 14 | 1 | -2 | 1 | 0
COc1ccc(C)cc1S(=O)(=O)N(CC(=O)O)c1ccc(C)cc1 | 32* | -13 | 6 | 3 | 12 | 0
O=C(O)c1ccc(O)cc1O | 8 | 4 | 8 | 3 | -1 | 2
Cc1ccc(Cn2nnc3c(=O)[nH]c(C4CCN(S(=O)(=O)c5ccc(S(=O)(=O)NC6CC6)cc5)CC4)nc32)cc1 | -10 | 1 | 12 | -6 | 2 | 1
O=C1N[C@H](Cc2ccccc2)COC(=O)[C@H](Cc2ccc(F)cc2)C/C=C\C[C@@H]1CC(=O)N(CCO)Cc1ccccc1 | -9 | 10 | 2 | 1 | -14 | 20
SMILES | M4 PAM | M5 antag | M4 antag | M5 ag | CHRM5 PAM | CHRM4 agonist
COc1cccc(Cn2nnc(C(=O)Nc3cc(C)ccc3OC)c2N)c1 | 18* | 2 | -13 | -2 | -6 | 0
COc1cccc(CN2CCN(C(=O)CCc3nnc(C4CCCCC4)o3)CC2=O)c1 | 3 | 1 | -7 | -4 | 1 | 0
CCOC(=O)CN1C(=O)CSc2ccccc21 | 8 | 5 | 33* | 1 | -4 | 0
Cc1ccc(C)c(N2CCN(S(=O)(=O)c3ccc4c(c3)NC(=O)CC(=O)N4)CC2)c1 | -17 | 4 | 88* | -3 | -19 | 1
Cc1cccc(C)c1NC(=O)c1nc(S(=O)(=O)Cc2ccccc2)ncc1Cl | -6 | 3 | 14 | -1 | 2 | 5
COc1cccc(CNC(=O)CN2C(=O)c3ccccc3S2(=O)=O)c1 | 25* | 1 | -17 | -2 | -6 | 1
COc1ccc2c(C)cc(=O)[nH]c2c1 | 23* | -14 | -12 | -3 | 40* | 1
Cc1ccc([C@@H]2[C@@H]3C(=O)N(C)C(=O)[C@@H]3[C@]3(C)C(=O)N(Cc4ccccc4)CC(=O)N23)o1 | 9 | -5 | 0 | 4 | 22* | 2
C=CCn1c(C)c(C(C)=O)c(N2CCN(c3ccccc3)CC2)nc1=S | -21 | 5 | 30* | -7 | -13 | 1
Cc1ccccc1NCC(=O)N/N=C/c1c[nH]c2ccccc12 | -5 | 2 | -2 | -2 | -5 | 6
O=[N+]([O-])c1cccc(COc2ccc(CN3CCOCC3)cc2)c1 | -10 | 10 | -6 | -3 | -16 | 5
CCCn1c(SCC(=O)NCC(=O)Nc2ccc(F)c(F)c2F)nc2ccccc2c1=O | 3 | 2 | 4 | 0 | -1 | 1
Cc1ccc(C(=O)N2CCN(c3ccc([N+](=O)[O-])c(NCc4ccco4)c3)CC2)cc1 | 31* | -10 | -17 | -11 | -1 | -2
CCOC(=O)N1C(=O)NC(=O)C1c1ccccc1 (configuration not stated) | 10 | 14 | -14 | 1 | 5 | -2
c1ccc(Nc2ncnc3sc4c(c23)CCC4)cc1 | 20 | -15 | 0 | 0 | 5 | -3
CC(C)C(=O)Nc1ccc(Oc2ccc3c(c2)C(=O)NC3=O)cc1 | -4 | 3 | -2 | -1 | 2 | 2
